Measured values reported in ChEMBL document CHEMBL1240411, “Synthesis and evaluation of anti-Toxoplasma gondii and antimicrobial activities of thiosemicarbazides, 4-thiazolidinones and 1,3,4-thiadiazoles” (Eur J Med Chem, 2010).
Values after ≈ are worked out from the molar mass of the structure shown.

Tests used:
Toxoplasma gondii [1] = assay: Antimicrobial activity against tachyzoites of Toxoplasma gondii RH infected in Vero cells assessed as reduction of infected cells at 10 mM after 24 hrs relative to control; format: functional; parameters: scale not given: the % may be the effect or the level left
Outline: (§1)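 T. gondii RH tachyzoites were taken from mouse intraperitoneal passage. Vero cells were infected at 10:1 parasite:host for 1 h, PBS-washed, then held 24 h at 37 °C in medium 199 + 5% FCS. Compound exposure was 24 h at 37 °C. Cells were Bouin-fixed, Giemsa-stained and light-microscopy scored (≥400 cells) for % infected cells. Student's t-test, P<0.05. 13 assays in triplicate.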

[2] = Cytotoxicity against african green monkey Vero cells infected with tachyzoites of Toxoplasma gondii RH after 24 hrs; format: cell-based; details: chlorocebus sabaeus, read-out: LD50
Outline: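 Vero cells were infected with RH tachyzoites (10:1, 1 h), washed and incubated 24 h. They were then exposed 24 h to compound over 0.01–10 mM, in triplicate. Viability was scored by trypan blue exclusion, and LD50 was obtained by non-linear regression.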

Toxoplasma gondii [3] = assay: Antimicrobial activity against tachyzoites of Toxoplasma gondii RH infected in Vero cells assessed as reduction of infected cells at 1 mM after 24 hrs relative to control; format: functional; parameters: scale not given: the % may be the effect or the level left; outline: as §1
Toxoplasma gondii [4] = assay: Antimicrobial activity against tachyzoites of Toxoplasma gondii RH infected in Vero cells assessed as reduction of infected cells at 0.1 mM after 24 hrs relative to control; format: functional; parameters: scale not given: the % may be the effect or the level left; outline: as §1
[5] = Cytotoxicity against african green monkey Vero cells after 24 hrs; format: cell-based; details: chlorocebus sabaeus, read-out: LD50
Toxoplasma gondii [6] = assay: Antimicrobial activity against tachyzoites of Toxoplasma gondii RH infected in Vero cells assessed as reduction of infected cells after 24 hrs; format: functional; details: read-out: LD50 (the source's name)
Outline: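 RH tachyzoites came from intraperitoneal passage in Swiss mice, harvested at 48 h. Vero cells were infected at a 10:1 parasite:host ratio for 1 h, washed with PBS and grown 24 h at 37 °C in medium 199 with 5% FCS. Compounds were then added at 0.1, 1 and 10 mM for 24 h. Cells were Bouin-fixed and Giemsa-stained, and at least 400 cells were counted by light microscopy. Mean ± SD, n = 3; Student's t-test.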

Staphylococcus aureus [7] = assay: Antibacterial activity against Staphylococcus aureus UFPEDA 02 after 24 to 48 hrs by serial dilution method; format: functional
Bacillus subtilis [8] = assay: Antibacterial activity against Bacillus subtilis UFPEDA 16 after 24 to 48 hrs by serial dilution method; format: functional
Staphylococcus aureus [9] = assay: Antibacterial activity against Staphylococcus aureus UFPEDA 02 by disc diffusion method; format: functional
Outline: (§2)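 Disc diffusion: discs holding known amounts of agent were laid on agar seeded with a standardized microbial suspension. DMSO discs (CH₂Cl₂ for ketoconazole tests) served as negative controls. Read-out was mean zone of inhibition (mm). Run in triplicate, repeated if results differed.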

Bacillus subtilis [10] = assay: Antibacterial activity against Bacillus subtilis UFPEDA 16 by disc diffusion method; format: functional; outline: as §2
Aspergillus niger [11] = assay: Antifungal activity against Aspergillus niger UFPEDA 2003 by disc diffusion method; format: functional; outline: as §2
Aspergillus niger [12] = assay: Antifungal activity against Aspergillus niger UFPEDA 2003 after 24 to 48 hrs by serial dilution method; format: functional
Outline: (§3)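 Only compounds giving a disc-diffusion mean inhibition zone of at least 18 mm were carried to MIC. Nistatin and ketoconazole served as antifungal references.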

Candida [13] = assay: Antifungal activity against Candida sp. UFPEDA 2224 after 24 to 48 hrs by serial dilution method; format: functional; outline: as §3
Candida albicans [14] = assay: Antifungal activity against Candida albicans UFPEDA 1007 after 24 to 48 hrs by serial dilution method; format: functional; outline: as §3
[15] = system: Mycolicibacterium smegmatis; assay: Antibacterial activity against Mycobacterium smegmatis UFPEDA 71 after 24 to 48 hrs by serial dilution method; format: functional
[16] = system: Mycolicibacterium smegmatis; assay: Antibacterial activity against Mycobacterium smegmatis UFPEDA 71 by disc diffusion method; format: functional; outline: as §2
Candida albicans [17] = assay: Antifungal activity against Candida albicans UFPEDA 1007 by disc diffusion method; format: functional; outline: as §2
Candida [18] = assay: Antifungal activity against Candida sp. UFPEDA 2224 by disc diffusion method; format: functional; outline: as §2
Escherichia coli [19] = assay: Antibacterial activity against Escherichia coli UFPEDA 224 after 24 to 48 hrs by serial dilution method; format: functional
Escherichia coli [20] = assay: Antibacterial activity against Escherichia coli UFPEDA 224 by disc diffusion method; format: functional; outline: as §2

## Cc1[nH]cnc1-c1nnc(Nc2ccc(Cl)cc2)s1
Toxoplasma gondii [1]
  Activity: 1%
[2]
  CC50 at 24 h: 80 µM
Toxoplasma gondii [3]
  Activity: 8%
Toxoplasma gondii [4]
  Activity: 12%
[5]
  CC50 at 24 h: > 10000 µM
Toxoplasma gondii [6]
  LC50: 50 µM

## Cc1[nH]cnc1-c1nnc(Nc2ccc(F)cc2)s1
Toxoplasma gondii [1]
  Activity: 3%
[2]
  CC50 at 24 h: 70 µM
Toxoplasma gondii [3]
  Activity: 6%
Toxoplasma gondii [4]
  Activity: 22%
[5]
  CC50 at 24 h: > 10000 µM
Toxoplasma gondii [6]
  LC50: 50 µM

## Cc1[nH]cnc1C(=O)NNC(=S)Nc1ccccc1
Staphylococcus aureus [7]
  MIC: 190 µg/mL (≈ 690 µM)
Toxoplasma gondii [1]
  Activity: 0%
[2]
  CC50 at 24 h: 50 µM
Toxoplasma gondii [3]
  Activity: 6%
Toxoplasma gondii [4]
  Activity: 18%
[5]
  CC50 at 24 h: 1000 µM
Bacillus subtilis [8]
  MIC: 140 µg/mL (≈ 508 µM)
Staphylococcus aureus [9]
  inhibition zone (IZ): 18 mm
Toxoplasma gondii [6]
  LC50: 50 µM
Bacillus subtilis [10]
  inhibition zone (IZ): 27 mm

## Cc1[nH]cnc1C(=O)N/N=C1\SC(CC(=O)O)C(=O)N1c1ccc(F)cc1 (stereo not drawn)
Toxoplasma gondii [1]
  Activity: 0%
[2]
  CC50 at 24 h: 1000 µM
Toxoplasma gondii [3]
  Activity: 22%
Toxoplasma gondii [4]
  Activity: 59%
[5]
  CC50 at 24 h: 5000 µM
Aspergillus niger [11]
  inhibition zone (IZ): 18 mm
Toxoplasma gondii [6]
  LC50: 100 µM

## COc1ccc(NC(=S)NNC(=O)c2nc[nH]c2C)cc1
Staphylococcus aureus [7]
  MIC: 210 µg/mL (≈ 688 µM)
Toxoplasma gondii [1]
  Activity: 0%
[2]
  CC50 at 24 h: 70 µM
Toxoplasma gondii [3]
  Activity: 12%
Toxoplasma gondii [4]
  Activity: 22%
[5]
  CC50 at 24 h: 1000 µM
Bacillus subtilis [8]
  MIC: 160 µg/mL (≈ 524 µM)
Staphylococcus aureus [9]
  inhibition zone (IZ): 19 mm
Toxoplasma gondii [6]
  LC50: 60 µM
Bacillus subtilis [10]
  inhibition zone (IZ): 22 mm

## COc1ccc(N2C(=O)C(CC(=O)O)S/C2=N\NC(=O)c2nc[nH]c2C)cc1 (stereo not drawn)
Toxoplasma gondii [1]
  Activity: 0%
[2]
  CC50 at 24 h: 1000 µM
Toxoplasma gondii [3]
  Activity: 17%
Toxoplasma gondii [4]
  Activity: 73%
[5]
  CC50 at 24 h: 5000 µM
Toxoplasma gondii [6]
  LC50: 500 µM

## NYSTATIN
Aspergillus niger [12]
  MIC: 50 µg/mL
Candida [13]
  MIC: 50 µg/mL
Candida albicans [14]
  MIC: 50 µg/mL

## NC(=O)NO [HYDROXYUREA]
Toxoplasma gondii [1]
  Activity: 1%
[2]
  CC50 at 24 h: > 10000 µM
Toxoplasma gondii [3]
  Activity: 4%
Toxoplasma gondii [4]
  Activity: 53%
[5]
  CC50 at 24 h: > 10000 µM
Toxoplasma gondii [6]
  LC50: 500 µM

## O=C(N[C@H](CO)[C@H](O)c1ccc([N+](=O)[O-])cc1)C(Cl)Cl [CHLORAMPHENICOL]
Staphylococcus aureus [7]
  MIC: 35 µg/mL (≈ 108 µM)
Bacillus subtilis [8]
  MIC: 30 µg/mL (≈ 92.8 µM)

## CC(=O)N1CCN(c2ccc(OCC3COC(Cn4ccnc4)(c4ccc(Cl)cc4Cl)O3)cc2)CC1 (stereo not drawn) [KETOCONAZOLE]
Candida [13]
  MIC: 40 µg/mL (≈ 75.3 µM)
Candida albicans [14]
  MIC: 25 µg/mL (≈ 47 µM)

## CO[C@H]1/C=C/O[C@@]2(C)Oc3c(C)c(O)c4c(O)c(c(/C=N/N5CCN(C)CC5)c(O)c4c3C2=O)NC(=O)/C(C)=C\C=C\[C@H](C)[C@H](O)[C@@H](C)[C@@H](O)[C@@H](C)[C@H](OC(C)=O)[C@@H]1C [RIFAMPIN]
[15]
  MIC: 55 µg/mL (≈ 66.8 µM)

## Cc1[nH]cnc1-c1nnc(Nc2ccccc2)s1
Toxoplasma gondii [1]
  Activity: 0.36%
[2]
  CC50 at 24 h: 600 µM
Toxoplasma gondii [3]
  Activity: 10%
Toxoplasma gondii [4]
  Activity: 13%
[5]
  CC50 at 24 h: > 10000 µM
Toxoplasma gondii [6]
  LC50: 50 µM

## COc1ccc(Nc2nnc(-c3nc[nH]c3C)s2)cc1
Toxoplasma gondii [1]
  Activity: 0%
[2]
  CC50 at 24 h: 100 µM
Toxoplasma gondii [3]
  Activity: 14%
Toxoplasma gondii [4]
  Activity: 28%
[5]
  CC50 at 24 h: > 10000 µM
Toxoplasma gondii [6]
  LC50: 50 µM

## Cc1[nH]cnc1C(=O)NNC(=S)Nc1ccc(Cl)cc1
Staphylococcus aureus [7]
  MIC: 190 µg/mL (≈ 613 µM)
Toxoplasma gondii [1]
  Activity: 1%
[2]
  CC50 at 24 h: 60 µM
Toxoplasma gondii [3]
  Activity: 8%
Toxoplasma gondii [4]
  Activity: 11%
[5]
  CC50 at 24 h: > 10000 µM
Bacillus subtilis [8]
  MIC: 130 µg/mL (≈ 420 µM)
Staphylococcus aureus [9]
  inhibition zone (IZ): 25 mm
[15]
  MIC: 150 µg/mL (≈ 484 µM)
Toxoplasma gondii [6]
  LC50: 60 µM
[16]
  inhibition zone (IZ): 21 mm
Bacillus subtilis [10]
  inhibition zone (IZ): 29 mm

## Cc1[nH]cnc1C(=O)N/N=C1\SC(CC(=O)O)C(=O)N1c1ccc(Cl)cc1 (stereo not drawn)
Candida albicans [17]
  inhibition zone (IZ): 20 mm
Candida [18]
  inhibition zone (IZ): 20 mm
Toxoplasma gondii [1]
  Activity: 0.19%
[2]
  CC50 at 24 h: 1000 µM
Toxoplasma gondii [3]
  Activity: 51%
Toxoplasma gondii [4]
  Activity: 63%
[5]
  CC50 at 24 h: > 10000 µM
Candida [13]
  MIC: 300 µg/mL (≈ 736 µM)
Toxoplasma gondii [6]
  LC50: 1500 µM
Candida albicans [14]
  MIC: 280 µg/mL (≈ 687 µM)

## Nc1ccc(S(=O)(=O)Nc2ncccn2)cc1 [SULFADIAZINE]
Toxoplasma gondii [1]
  Activity: 36%
[2]
  CC50 at 24 h: > 10000 µM
Toxoplasma gondii [3]
  Activity: 48%
Toxoplasma gondii [4]
  Activity: 64%
[5]
  CC50 at 24 h: > 10000 µM
Toxoplasma gondii [6]
  LC50: 6000 µM

## Cc1[nH]cnc1C(=O)N/N=C1\SC(CC(=O)O)C(=O)N1c1ccccc1 (stereo not drawn)
Staphylococcus aureus [7]
  MIC: 250 µg/mL (≈ 670 µM)
Toxoplasma gondii [1]
  Activity: 0%
[2]
  CC50 at 24 h: 5000 µM
Toxoplasma gondii [3]
  Activity: 42%
Toxoplasma gondii [4]
  Activity: 69%
[5]
  CC50 at 24 h: 5000 µM
Bacillus subtilis [8]
  MIC: 270 µg/mL (≈ 723 µM)
Staphylococcus aureus [9]
  inhibition zone (IZ): 19 mm
Toxoplasma gondii [6]
  LC50: 1500 µM
Bacillus subtilis [10]
  inhibition zone (IZ): 27 mm

## Cc1[nH]cnc1C(=O)NNC(=S)Nc1ccc(F)cc1
Staphylococcus aureus [7]
  MIC: 190 µg/mL (≈ 648 µM)
Toxoplasma gondii [1]
  Activity: 0%
[2]
  CC50 at 24 h: 60 µM
Toxoplasma gondii [3]
  Activity: 8%
Escherichia coli [19]
  MIC: 250 µg/mL (≈ 852 µM)
Toxoplasma gondii [4]
  Activity: 14%
[5]
  CC50 at 24 h: 10000 µM
Bacillus subtilis [8]
  MIC: 130 µg/mL (≈ 443 µM)
Escherichia coli [20]
  inhibition zone (IZ): 21 mm
Staphylococcus aureus [9]
  inhibition zone (IZ): 20 mm
[15]
  MIC: 160 µg/mL (≈ 545 µM)
Toxoplasma gondii [6]
  LC50: 50 µM
[16]
  inhibition zone (IZ): 20 mm
Bacillus subtilis [10]
  inhibition zone (IZ): 28 mm
